# From ChEMBL document CHEMBL4138155, “Design, synthesis and biochemical evaluation of novel multi-target inhibitors as potential anti-Parkinson agents” (Eur J Med Chem, 2018)
# Key:
# [1] = biological target: Cholinesterase (Equus caballus) (UniProt P81908); assay: Inhibition of horse serum BuChE at 3 uM using butyrylthiocholine iodide as substrate preincubated for 15 mins followed by substrate addition measured after 10 mins by spectrophotometry based-Ellman's method
# [2] = biological target: T1, Amine oxidase [flavin-containing] A (Homo sapiens, UniProt P21397); assay: Inhibition of recombinant human MAO-A using kynuramine as substrate after 20 mins by fluorescence assay
# T1 sequence (P21397 whole entry): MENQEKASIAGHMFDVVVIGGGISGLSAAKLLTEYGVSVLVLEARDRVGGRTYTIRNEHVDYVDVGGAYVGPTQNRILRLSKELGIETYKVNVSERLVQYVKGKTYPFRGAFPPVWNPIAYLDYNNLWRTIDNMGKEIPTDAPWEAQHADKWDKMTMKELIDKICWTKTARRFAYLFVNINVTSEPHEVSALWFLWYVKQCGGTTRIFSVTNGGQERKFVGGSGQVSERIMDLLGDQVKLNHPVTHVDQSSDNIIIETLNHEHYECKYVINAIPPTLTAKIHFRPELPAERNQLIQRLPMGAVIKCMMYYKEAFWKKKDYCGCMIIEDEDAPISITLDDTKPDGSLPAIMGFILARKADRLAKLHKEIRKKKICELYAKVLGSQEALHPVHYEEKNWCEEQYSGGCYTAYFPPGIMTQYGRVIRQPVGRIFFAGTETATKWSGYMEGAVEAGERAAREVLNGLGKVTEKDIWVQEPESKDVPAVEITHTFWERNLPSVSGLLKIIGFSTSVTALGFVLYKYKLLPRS
# [3] = Antioxidant activity assessed as total antioxidant capacity after 90 mins by phosphomolybdenum method; format: functional
# How it was run: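 Sample combined with reagent of 0.6 M sulphuric acid, 28 mM sodium phosphate and 4 mM ammonium molybdate; heated 90 min at 95 °C, absorbance at 695 nm. EC50 = concentration giving absorbance 0.5; trolox as reference.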
# [4] = Antioxidant activity assessed as ferric ion reducing activity using Fe3+-TPTZ after 30 mins by FRAP assay; format: functional
# How it was run: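 FRAP reagent: acetate buffer (0.3 M, pH 3.6), TPTZ (10 mM) in 40 mM HCl and FeCl3 (20 mM), 10:1:1 v/v/v. Sample added, 30 min at room temperature, absorbance at 593 nm. Expressed as EC50.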
# [5] = biological target: T2, Amine oxidase [flavin-containing] B (Homo sapiens, UniProt P27338)
# T2 sequence (P27338 whole entry): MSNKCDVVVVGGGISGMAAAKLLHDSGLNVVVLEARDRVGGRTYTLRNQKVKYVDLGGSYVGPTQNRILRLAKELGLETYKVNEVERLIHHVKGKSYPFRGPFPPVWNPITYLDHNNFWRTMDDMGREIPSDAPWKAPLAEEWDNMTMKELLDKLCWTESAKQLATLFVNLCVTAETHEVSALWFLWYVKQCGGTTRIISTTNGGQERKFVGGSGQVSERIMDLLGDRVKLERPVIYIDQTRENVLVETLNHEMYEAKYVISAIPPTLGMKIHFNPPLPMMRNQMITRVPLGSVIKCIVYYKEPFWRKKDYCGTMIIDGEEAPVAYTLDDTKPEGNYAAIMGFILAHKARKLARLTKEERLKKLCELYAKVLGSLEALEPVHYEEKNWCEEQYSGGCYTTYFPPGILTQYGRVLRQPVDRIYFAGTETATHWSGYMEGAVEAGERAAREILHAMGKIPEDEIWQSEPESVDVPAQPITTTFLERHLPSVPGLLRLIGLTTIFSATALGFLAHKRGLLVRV
# [6] = Antioxidant activity assessed as cupric ion reducing activity after 30 mins by CUPRAC assay; format: functional
# How it was run: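 Sample mixed with CuCl2 (10 mM), neocuproine (7.5 mM) and NH4Ac buffer (1 M, pH 7.0) stock reagents; blank lacks CuCl2. Absorbance at 450 nm after 30 min at room temperature, blank subtracted. Expressed as EC50.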
# [7] = Antioxidant activity assessed as DPPH radical scavenging activity after 30 mins; format: functional
# How it was run: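 Sample added to 0.004% DPPH in methanol, kept 30 min in the dark at room temperature, absorbance read at 517 nm. IC50 taken as the concentration scavenging 50% of DPPH radicals; trolox as reference.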
# [8] = Antioxidant activity assessed as ABTS radical scavenging activity measured after 12 to 16 hrs; format: functional
# How it was run: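 ABTS radical cation generated from 7 mM ABTS with 2.45 mM potassium persulphate, 12-16 h dark at room temperature, then diluted with methanol to A734 0.700 ± 0.02. Sample mixed with ABTS solution, 30 min at room temperature, absorbance read at 734 nm. IC50 = concentration scavenging 50% of radicals; trolox reference.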
# [9] = biological target: T2, Amine oxidase [flavin-containing] B; assay: Inhibition of recombinant human MAO-B assessed as residual activity at 4 times IC50 using kynuramine as substrate pre-incubated for 15 mins substrate addition measured after 20 mins by fluorescence assay relative to control
# [10] = biological target: T2, Amine oxidase [flavin-containing] B; assay: Reversible inhibition of recombinant human MAO-B assessed as residual activity at 4 times IC50 using kynuramine as substrate pre-incubated for 15 mins followed by 2 fold dilution of compound for 24 hrs and subsequent substrate addition measured after 20 mins by fluorescence assay relative to control
# [11] = biological target: T2, Amine oxidase [flavin-containing] B; assay: Competitive inhibition of recombinant human MAO-B using kynuramine as substrate pre-incubated for 15 mins followed by 2 fold compound dilution for 24 hrs and subsequent substrate addition measured after 20 mins by Lineweaver-Burk plot analysis
# How it was run: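 20 min at 37 °C, NaOH stop, 4-hydroxyquinoline fluorescence read. Six Lineweaver-Burk plots; Ki from x-intercept of slope versus inhibitor concentration.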
# Chain of Cholinesterase (Equus caballus) (P81908 whole entry): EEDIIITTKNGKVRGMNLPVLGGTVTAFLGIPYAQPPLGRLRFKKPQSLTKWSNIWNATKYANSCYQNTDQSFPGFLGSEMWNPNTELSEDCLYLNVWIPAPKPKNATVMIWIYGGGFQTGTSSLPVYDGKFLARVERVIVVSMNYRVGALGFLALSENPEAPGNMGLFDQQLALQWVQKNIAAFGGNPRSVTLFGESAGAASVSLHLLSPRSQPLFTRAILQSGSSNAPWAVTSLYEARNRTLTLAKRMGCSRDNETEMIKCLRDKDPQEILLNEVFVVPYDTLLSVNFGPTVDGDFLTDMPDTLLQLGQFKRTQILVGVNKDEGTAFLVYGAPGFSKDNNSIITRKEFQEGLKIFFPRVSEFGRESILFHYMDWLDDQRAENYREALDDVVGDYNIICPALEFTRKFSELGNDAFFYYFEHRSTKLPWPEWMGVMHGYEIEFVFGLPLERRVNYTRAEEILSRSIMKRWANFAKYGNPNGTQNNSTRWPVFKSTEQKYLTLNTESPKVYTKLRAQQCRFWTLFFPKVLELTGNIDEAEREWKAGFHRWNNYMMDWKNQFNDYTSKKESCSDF
SMILES,inhibition [1] [%],IC50 [2] [µM],EC50 [3] [µM],EC50 [4] [µM],IC50 [5] [µM],EC50 [6] [µM],IC50 [7] [µM],IC50 [8] [µM],Activity [9] [%],Activity [10] [%],Ki [11] [µM]
COc1ccc2c3c1O[C@H]1C[C@@H](O)C=C[C@@]31CCN(C)C2,13.6,–,–,–,–,–,–,–,–,–,–
O=[N+]([O-])c1cccc(-c2csc(NN=C3CCCCCCC3)n2)c1,7.64,1.82,1220,390,0.01,440,1280,1090,–,–,–
CCC/C(C)=N\Nc1nc(-c2cccc([N+](=O)[O-])c2)cs1,5.16,38,1200,450,0.055,550,1200,1040,–,–,–
O=[N+]([O-])c1cccc(-c2csc(NN=C3CCCCC3)n2)c1,8.41,2.56,1430,330,0.047,320,1200,1100,–,–,–
CCCC/C(C)=N\Nc1nc(-c2cccc([N+](=O)[O-])c2)cs1,11.3,6.33,1460,370,0.118,520,1180,1060,–,–,–
CCCC/C(CC)=N\Nc1nc(-c2cccc([N+](=O)[O-])c2)cs1,10,6.03,1560,410,0.182,550,1260,1040,–,–,–
CC1CCC(=NNc2nc(-c3cccc([N+](=O)[O-])c3)cs2)CC1 (stereo not given),4.87,4.25,1130,390,0.237,390,1180,1090,–,–,–
Cc1c(C)c2c(c(C)c1O)CCC(C)(C(=O)O)O2 (stereo not given) [TROLOX],–,–,1130,160,–,240,400,660,–,–,–
C/C(=N/Nc1nc(-c2cccc([N+](=O)[O-])c2)cs1)C1CC1,12.8,2.66,1470,470,0.0053,530,1260,1060,46,91,0.0073
C/C(CC(C)C)=N/Nc1nc(-c2cccc([N+](=O)[O-])c2)cs1,8.98,4.41,1130,420,0.012,570,1350,1050,–,–,–
C/C(=N/Nc1nc(-c2cccc([N+](=O)[O-])c2)cs1)C1CCCCC1,6.22,29.1,1190,670,0.0072,610,1350,1050,–,–,–
CC/C(C)=N\Nc1nc(-c2cccc([N+](=O)[O-])c2)cs1,12.1,20.5,1650,420,0.351,580,1180,1040,–,–,–
CC(C)=NNc1nc(-c2cccc([N+](=O)[O-])c2)cs1,12.8,1.07,1750,340,0.716,510,1160,1070,–,–,–
CCC/C(CC)=N\Nc1nc(-c2cccc([N+](=O)[O-])c2)cs1,11,4.86,1250,390,0.189,530,1230,1040,–,–,–
CCCCCC/C(C)=N\Nc1nc(-c2cccc([N+](=O)[O-])c2)cs1,9.54,10.9,1240,390,0.626,530,1150,1110,–,–,–
O=[N+]([O-])c1cccc(-c2csc(NN=C3CCCC3)n2)c1,12.4,3.46,1340,400,0.095,510,1180,1100,–,–,–
C=CCC/C(C)=N\Nc1nc(-c2cccc([N+](=O)[O-])c2)cs1,6.35,3.99,1150,330,0.101,460,1210,1040,–,–,–
O=[N+]([O-])c1cccc(-c2csc(NN=C3CCCCCC3)n2)c1,7.11,1.59,1230,420,0.0086,410,1220,1070,–,–,–
CCC(CC)=NNc1nc(-c2cccc([N+](=O)[O-])c2)cs1,7.45,24.3,1100,340,0.053,460,1130,1040,–,–,–
